# PubChem BioAssay AID493081 (Broad Institute, 2011)
# Activity calls are given as the source filed them.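 The calls were made as follows: active = fitted half-maximal dose of growth inhibition at or below ten times the top valid tested dose; inconclusive = flat fit with moderate inhibition, or poor fit quality; inactive = the rest.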
# Tested on: not listed separately
# Experiment: growth inhibition of fluconazole-resistant C. albicans, confirmation, CaCi-2 isolate, dry powder retest, no file (AID 493081)
# Conditions: C. albicans CaCi-2 + fluconazole, Alamar Blue, 48 h; at 12 µM (top of the series)
# Procedure, shortened: (§1)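 Assay system: Candida albicans clinical isolate CaCi-2, fluconazole-resistant strain. Buffer or medium: RPMI/MOPS defined growth medium. Also added: fluconazole at 8 µg/mL throughout the growth period. Dosing: test compounds added by pin transfer. Incubation: 48 h compound at 37 °C, 2 h Alamar Blue, RT. Detection: Alamar Blue fluorescence, excitation 544 nm, emission 590 nm.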
row,SMILES,"activity change, negative = growth inhibition"
1,COC(=O)C(C)(C)n1nc(-c2ccccc2)c2ccccc21,-6.64% (inactive)
2,O=C(Cn1nc(-c2ccccc2)c2ccccc21)OC1CCC1,-23.5% (inactive)
3,COC(=O)CCCn1nc(-c2ccccc2)c2ccccc21,-23.8% (inactive)
4,COC(=O)Cn1nc(-c2ccccc2)c2ccc(C(F)(F)F)cc21,-26.8% (inactive)
5,O=C(Cn1c2ccccc2c2ccncc21)N1CCCCC1,-31.9% (inactive)
6,O=C(O)Cn1nc(-c2ccccc2)c2ccccc21,-9.2% (inactive)
7,O=C1OCCC1n1nc(-c2ccccc2)c2ccccc21 (stereo not given),-11.6% (inactive)
8,CCCCn1nc(-c2ccccc2)c2ccccc21,19.1% (inactive)
9,COc1ccc(-c2n[nH]c3ccccc23)cc1,-24.1% (inactive)
10,FC(F)(F)c1ccc(-c2n[nH]c3ccccc23)cc1,-27.3% (inactive)
11,CCC(=O)Cn1nc(-c2ccccc2)c2ccccc21,-16.1% (inactive)
12,COC(=O)Cn1nc(-c2ccccc2)c2cccc(C(F)(F)F)c21,1.65% (inactive)

# Tested on: C. albicans CaCi-2 (fluconazole-resistant clinical isolate) + fluconazole, Alamar Blue, 48 h
# Experiment: as above
# Conditions: not given
# Procedure, shortened: as §1
row,SMILES,AC50
1,O=C(Cn1c2ccc(F)cc2c2nc3n(c(=O)c21)CCS3)N1CCCC1,0.608 µM
2,CCN(CC)C(=O)Cn1c2ccc(F)cc2c2nc3n(c(=O)c21)CCS3,0.069 µM
3,O=C(Cn1c2ccccc2c2nc3n(c(=O)c21)CCS3)N1CCCC1,0.835 µM
4,CC1CCN(C(=O)Cn2c3ccccc3c3nc4n(c(=O)c32)CCS4)CC1,1.79 µM
5,COC(=O)Cn1nc(-c2ccc(F)cc2)c2ccccc21,8.18 µM
6,O=C(Cn1c2ccc(F)cc2c2nc3n(c(=O)c21)CCS3)N1CCCCC1,0.413 µM
7,COC(=O)Cn1nc(-c2ccccc2)c2ccccc21,1.27 µM
8,O=C(Cn1c2ccc(F)cc2c2nc3n(c(=O)c21)CCS3)N1CCCCCC1,0.629 µM
9,CCN(CC)C(=O)Cn1c2ccccc2c2nc3n(c(=O)c21)CCS3,7.43 µM
10,COC(=O)Cn1nc(-c2ccccc2C)c2ccccc21,6.14 µM
11,O=C(Cn1c2ccccc2c2nc3n(c(=O)c21)CCS3)N1CCCCC1,0.606 µM
12,O=C(Cn1c2ccccc2c2nc3n(c(=O)c21)CCS3)N1CCOCC1,1.61 µM
13,COC(=O)Cn1nc(-c2cccc(F)c2)c2ccccc21,8.12 µM
